Source: ChEMBL document CHEMBL3352696, “Selective immunoproteasome inhibitors with non-peptide scaffolds identified from structure-based virtual screening” (Bioorg Med Chem Lett, 2014)
Residues, ends and D or L forms follow the SMILES beside them. *: point of attachment. Fmoc = O=C(OCC1c2ccccc2-c2ccccc21)*

Key:
Homo sapiens [1] = species on record: Homo sapiens; test: Inhibition of chymotrypsin-like activity of human 20S immunoproteasome using Suc-LLVY-AMC as substrate at 5 uM after 90 mins by fluorescence assay
Procedure, shortened: (§1)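 Purified human 20S immunoproteasome or constitutive proteasome, 2-fold diluted in 20 mM Tris/Cl pH 8.0, 0.5 mM EDTA, 0.035% SDS, at 50 ng/well. The enzyme was preincubated with compound (5 µM, from DMSO) for 90 min at room temperature. Then 100 µM Suc-LLVY-AMC was added and AMC fluorescence (Ex 360/Em 460) was read for 90 min. […] Run in triplicate.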

Proteasome = test: Inhibition of chymotrypsin-like activity of constitutive proteasome (unknown origin) using Suc-LLVY-AMC as substrate at 5 uM after 90 mins by fluorescence assay; assay type: subcellular; conditions: Homo sapiens; procedure, shortened: as §1
[2] = Inhibition of chymotrypsin-like activity of human 20S immunoproteasome using Suc-LLVY-AMC as substrate after 90 mins by fluorescence assay
Homo sapiens [3] = species on record: Homo sapiens; test: Inhibition of chymotrypsin-like activity of human 20S immunoproteasome using Suc-LLVY-AMC as substrate at 1 uM after 90 mins by fluorescence assay

Row | Structure (SMILES) | inhibition (Homo sapiens [1]) | inhibition (Proteasome) | IC50 [2] | inhibition (Homo sapiens [3])
1 | NC(=O)CC[C@H](NC(=O)[C@H](Cc1cnc[nH]1)NC(=O)OCC1c2ccccc2-c2ccccc21)C(=O)N1CCC[C@H]1C(=O)O (Fmoc-His-Gln-Pro-OH) | 35% | 24% | – | –
2 | Cc1ccc(CSC[C@@H](NC(=O)c2cc(-c3ccccc3)nc3ccccc23)C(=O)NCCCN2CCCC2=O)cc1 | 62% | 15% | 4.9 µM | –
3 | CCCCc1ccc2nc(-c3ccc(OC)cc3)cc(C(=O)NC[C@@H](C)C(=O)N3CCC[C@@H]3CO)c2c1 | 21% | 2% | – | –
4 | Cc1ccc(-c2cc(C(=O)NC[C@@H]3CCCO3)c3cc(CNS(=O)(=O)c4cccc(Cl)c4)ccc3n2)o1 | 85% | 20% | 1.7 µM | –
5 | O=C(C[C@@H]1CCN(CC2CC2)C[C@@H]1[C@H]1CC(c2ccccc2Cl)=NO1)NCCc1ccccn1 | 13% | 14% | – | –
6 | CC[C@H](C)[C@H](NC(=O)[C@H]([C@@H](C)CC)N(C)C(C)=O)C(=O)N[C@H](C(=O)N[C@@H](CC(C)C)C(=O)[C@@]1(C)CO1)[C@@H](C)O | – | – | – | 100%
7 | CCC[C@H]1C[C@H](C(=O)N[C@@H]([C@@H]2O[C@H](SC)[C@@H](O)[C@@H](O)[C@@H]2O)[C@@H](C)O)N(C)C1 | 36% | 2% | 22 µM | –
8 | CC[C@@H](NC(=O)[C@@H](CC(C)C)NC(=O)OCc1ccccc1)C(=O)C(=O)NCCCN1CCOCC1 | 14% | 6% | – | –
9 | Cc1cccc(Nc2ccccc2C(=O)N[C@H](CC[S@+](C)[O-])C(=O)N[C@H](C)c2ccc(F)cc2)c1C | 31% | 33% | – | –
10 | O=C1CN(/N=C/c2ccc(-c3ccc(Cl)cc3)o2)C(=O)N1CCCCN1CCN(C[C@@H](O)c2ccccc2)CC1 | 25% | 16% | – | –
